Experimental data reported in ChEMBL document CHEMBL3826936, “Alkyne-substituted diminazene as G-quadruplex binders with anticancer activities” (Eur J Med Chem, 2016).
The source made the active and inactive calls. The calls are words filed in the database; no cut-off is given here.

What was measured:
[1] = Binding affinity to 5'-FAM/3'-TAMRA labeled c-MYC 22-mer G-quadruplex DNA (unknown origin) at 4 uM in presence of 26-mer duplex DNA by TR-FRET assay
[2] = Binding affinity to 5'-FAM/3'-TAMRA labeled c-MYC 22-mer G-quadruplex DNA (unknown origin) assessed as change in melting temperature at 4 uM after 12 hrs by TR-FRET assay
Procedure, shortened: (§1)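 Dual-labeled FAM/TAMRA oligos diluted to 800 nM in 60 mM potassium cacodylate (pH 7.2), annealed 10 min at 85 °C and cooled to room temperature. Mixed 1:1 with ligand at […] in the same buffer. Equilibrated at least 12 h at 4 °C. ΔT1/2 taken as melting temperature with minus without ligand, in triplicate, averaged.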

[3] = Binding affinity to 5'-FAM/3'-TAMRA labeled F21T 21-mer G-quadruplex DNA (unknown origin) assessed as change in melting temperature at 4 uM after 12 hrs by TR-FRET assay; procedure, shortened: as §1
[4] = Binding affinity to 5'-FAM/3'-TAMRA labeled c-kit2 26-mer G-quadruplex DNA (unknown origin) assessed as change in melting temperature at 4 uM after 12 hrs by TR-FRET assay; procedure, shortened: as §1
[5] = Binding affinity to 5'-FAM/3'-TAMRA labeled k-RAS21R 21-mer G-quadruplex DNA (unknown origin) assessed as change in melting temperature at 4 uM after 12 hrs by TR-FRET assay; procedure, shortened: as §1
[6] = Binding affinity to 5'-FAM/3'-TAMRA labeled 26-mer duplex DNA (unknown origin) assessed as change in melting temperature at 4 uM after 12 hrs by TR-FRET assay
[7] = Antiproliferative activity against human OVCAR3 cells after 72 hrs by WST-1 assay; type: functional; details: OVCAR-3, 72 h
Procedure, shortened: (§2)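 Cells seeded in 96-well plates the afternoon before treatment, at numbers keeping them in log-phase growth; about 18 h later, compounds semi-serially diluted in DMSO then growth medium and added. Incubation 72 h, then WST-1 added and plates read after 4 more hours at 37 °C. GI50 derived from curve fits; viability expressed relative to DMSO control.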

[8] = Antiproliferative activity against human PC3 cells after 72 hrs by WST-1 assay; type: functional; details: PC-3, 72 h; procedure, shortened: as §2
[9] = tested on: MDA-MB-231; assay: Antiproliferative activity against human MDA-MB-231 cells after 72 hrs by WST-1 assay; type: functional; details: MDA-MB-231, 72 h; procedure, shortened: as §2
[10] = Antiproliferative activity against human OVCAR3 cells assessed as cell viability at 20 uM after 72 hrs by WST-1 assay relative to control; type: functional; details: OVCAR-3, 72 h, read-out: Activity; procedure, shortened: as §2
[11] = Antiproliferative activity against human PC3 cells assessed as cell viability at 20 uM after 72 hrs by WST-1 assay relative to control; type: functional; details: PC-3, 72 h, read-out: Activity; procedure, shortened: as §2
[12] = tested on: MDA-MB-231; assay: Antiproliferative activity against human MDA-MB-231 cells assessed as cell viability at 20 uM after 72 hrs by WST-1 assay relative to control; type: functional; details: MDA-MB-231, 72 h, read-out: Activity; procedure, shortened: as §2
[13] = Antiproliferative activity against human bone marrow cells after 72 hrs by WST-1 assay; type: cell-based, Bone marrow cell
Procedure, shortened: (§3)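 Cells seeded the afternoon before treatment at densities giving log-phase growth; about 18 h later compounds, semi-serially diluted in DMSO then growth medium, were added. After 72 h WST-1 was added, with a further 4 h at 37 °C before plate reading. GI50 values were calculated from the curves. NBM was grown in RPMI; MCR5A was handled per ATCC.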

[14] = Antiproliferative activity against human MCR5A cells after 72 hrs by WST-1 assay; type: cell-based; procedure, shortened: as §3
[15] = Binding affinity to wild type c-MYC 24-mer G-quadruplex DNA (unknown origin) at 4:1 ligand:DNA molar ratio by isothermal titration calorimetry
[16] = Stabilization of c-MYC Pu27 G-quadruplex DNA (unknown origin) assessed as inhibition of Taq polymerase-mediated polymerization/extension of Pu27 and Pu27rev oligomers at 25 uM preincubated for 6 hrs followed by Taq polymerase addition by PCR stop assay
Procedure, shortened: (§4)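 Each 25 µL PCR mix held 1x buffer, 5 µM template (Pu27, Pu27-13,14 or Pu-mutant) and 5 µM Pu27rev, plus ligand at various concentrations, and was held at 4 °C for 6 h. Then 200 µM dNTPs and 5 U Taq were added. Cycling: 94 °C 3 min, then 20 cycles of 94 °C 30 s, 58 °C 30 s and 72 °C 30 s. Reactions without compound served as control.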

[17] = Stabilization of c-MYC template Pu27-13,14 mutant DNA (unknown origin) assessed as inhibition of Taq polymerase-mediated polymerization/extension of Pu27-13,14 mutant and Pu27rev oligomers at 10 uM preincubated for 6 hrs followed by Taq polymerase addition by PCR stop assay; procedure, shortened: as §4
[18] = Stabilization of c-MYC template Pu27 mutant DNA (unknown origin) assessed as inhibition of Taq polymerase-mediated polymerization/extension of Pu27 mutant and Pu27rev oligomers at 10 uM preincubated for 6 hrs followed by Taq polymerase addition by PCR stop assay; procedure, shortened: as §4
[19] = molecular target: Telomerase reverse transcriptase (Homo sapiens) (UniProt O14746); assay: Inhibition of telomerase activity in human MDA-MB-231 cells using amplifour TS primer preincubated for 48 to 72 hrs followed by primer addition measured after 30 mins by fluorescence plate reader analysis relative to control; type: cell-based
Procedure, shortened: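 MDA-MB-231 cells, 2 × 10⁵ per T-25 flask, were treated the next morning with vehicle or compound at 0.5×, 1×, 2× or 4× GI50. After 48 or 72 h they were lysed in CHAPS buffer with RNase inhibitor on ice for 30 min. Lysate (1000 cell-equivalents) went into a fluorescent TRAP reaction at 30 °C for 30 min. TPG units were taken against an internal standard, and inhibition was expressed relative to untreated cells.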

[20] = tested on: MDA-MB-231; assay: Binding affinity to c-MYC G-quadruplex DNA in human MDA-MB-231 cells assessed as inhibition of c-MYC protein expression at 22.3 uM incubated for 6 hrs by Western blot analysis relative to control; type: cell-based
Procedure, shortened: (§5)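 MDA-MB-231 cells were grown in DMEM with 10% heat-inactivated FBS at 37 °C and 5% CO2, then treated with DMSO vehicle or compound for 2, 6 or 24 h. Cells were washed in PBS and lysed in RIPA buffer with protease inhibitors. Blots were probed with anti-c-MYC (1:1000) and HRP anti-rabbit IgG (1:10,000), with β-actin as loading control. Band density is given as percent of vehicle at each time point.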

[21] = tested on: MDA-MB-231; assay: Binding affinity to c-MYC G-quadruplex DNA in human MDA-MB-231 cells assessed as inhibition of c-MYC protein expression at 22.3 uM incubated for 24 hrs by Western blot analysis relative to control; type: cell-based; procedure, shortened: as §5
[22] = tested on: MDA-MB-231; assay: Binding affinity to c-MYC G-quadruplex DNA in human MDA-MB-231 cells assessed as inhibition of c-MYC protein expression at 111.5 uM incubated for 24 hrs by Western blot analysis relative to control; type: cell-based; procedure, shortened: as §5
[23] = molecular target: Telomerase reverse transcriptase (Homo sapiens) (UniProt O14746); details: MDA-MB-231, 25 uM
[24] = molecular target: Telomerase reverse transcriptase (Homo sapiens) (UniProt O14746); details: MDA-MB-231, 25 uM; remark: listed apart in the source

Sequence of Telomerase reverse transcriptase (Homo sapiens) (O14746 whole entry): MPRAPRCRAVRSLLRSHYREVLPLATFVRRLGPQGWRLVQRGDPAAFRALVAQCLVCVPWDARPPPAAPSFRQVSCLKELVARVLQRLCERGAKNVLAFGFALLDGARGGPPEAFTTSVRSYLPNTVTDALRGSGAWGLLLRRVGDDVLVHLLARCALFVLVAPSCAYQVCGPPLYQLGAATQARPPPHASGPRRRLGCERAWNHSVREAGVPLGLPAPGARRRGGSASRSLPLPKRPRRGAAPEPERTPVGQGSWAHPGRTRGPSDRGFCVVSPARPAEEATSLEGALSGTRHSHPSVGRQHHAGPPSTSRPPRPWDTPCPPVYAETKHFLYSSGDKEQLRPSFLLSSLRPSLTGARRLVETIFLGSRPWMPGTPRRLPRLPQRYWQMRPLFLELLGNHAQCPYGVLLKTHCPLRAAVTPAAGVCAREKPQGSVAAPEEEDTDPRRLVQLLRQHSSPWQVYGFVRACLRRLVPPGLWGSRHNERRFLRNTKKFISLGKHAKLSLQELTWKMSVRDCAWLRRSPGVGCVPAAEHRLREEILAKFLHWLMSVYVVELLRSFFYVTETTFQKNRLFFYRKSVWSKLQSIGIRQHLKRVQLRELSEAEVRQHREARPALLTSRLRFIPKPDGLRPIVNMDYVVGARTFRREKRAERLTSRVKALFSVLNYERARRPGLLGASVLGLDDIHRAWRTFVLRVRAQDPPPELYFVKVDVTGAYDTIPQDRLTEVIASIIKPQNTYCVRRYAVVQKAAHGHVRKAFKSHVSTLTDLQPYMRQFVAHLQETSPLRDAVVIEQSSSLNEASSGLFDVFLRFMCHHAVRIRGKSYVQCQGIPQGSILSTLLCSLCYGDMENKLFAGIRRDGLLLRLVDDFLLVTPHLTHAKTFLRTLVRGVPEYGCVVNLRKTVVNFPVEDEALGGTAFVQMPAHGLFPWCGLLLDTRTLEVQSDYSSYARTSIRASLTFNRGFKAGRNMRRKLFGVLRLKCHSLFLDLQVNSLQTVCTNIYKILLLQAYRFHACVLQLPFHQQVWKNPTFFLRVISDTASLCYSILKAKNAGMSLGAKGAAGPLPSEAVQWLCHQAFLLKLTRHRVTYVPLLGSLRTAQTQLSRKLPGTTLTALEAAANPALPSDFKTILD

| Compound | Activity [1] | ΔTm [2] [°C] | ΔTm [3] [°C] | ΔTm [4] [°C] | ΔTm [5] [°C] | ΔTm [6] [°C] | GI50 [9] [µM] | GI50 [7] [µM] | GI50 [8] [µM] | viability at 20 µM [10] [%] | viability at 20 µM [11] [%] | viability at 20 µM [12] [%] | other results |
| --- | --- | --- | --- | --- | --- | --- | --- | --- | --- | --- | --- | --- | --- |
| N=C(N)c1ccc(/N=N/Nc2cccc(C#Cc3ccccn3)c2)cc1 | inactive | 9.7 | 7.3 | 8.04 | 13.2 | < 5 | 14.4 | 10.7 | 10.4 |  |  |  |  |
| N=C(N)c1ccc(/N=N/Nc2ccccc2C#Cc2ccccc2)cc1 | inactive | 6.4 | < 5 | 5.12 | 1.8 | < 5 | 5.1 | 8.1 | 5.3 |  |  |  |  |
| COc1ccc(C#Cc2cccc(N/N=N/c3ccc(C(=N)N)cc3)c2)cc1 | inactive | 7.3 | < 5 | 5.48 | 2.6 | < 5 | 5.5 | 5.2 | 5 |  |  |  |  |
| C[n+]1ccc(-c2c3nc(c(-c4cc[n+](C)cc4)c4ccc([nH]4)c(-c4cc[n+](C)cc4)c4nc(c(-c5cc[n+](C)cc5)c5ccc2[nH]5)C=C4)C=C3)cc1 |  |  |  |  |  |  | 14.3 | 14.6 | 14 |  |  |  | GI50 at 72 h [13]: 16.8 µM; GI50 at 72 h [14]: 15.2 µM |
| N=C(N)c1ccc(N)cc1 |  |  |  |  |  |  |  |  |  | ≥ 75 | ≥ 75 | ≥ 75 |  |
| Nc1cccc(C#Cc2ccc(F)cc2)c1 |  |  |  |  |  |  |  |  |  | ≥ 75 | ≥ 75 | ≥ 75 |  |
| N=C(N)c1ccc(/N=N/Nc2cccc(C#Cc3ccccc3)c2)cc1 | inactive | 7.1 | < 5 | 6.4 | 3.7 | < 5 | 9.5 | 6.5 | 5.8 |  |  |  |  |
| C[n+]1ccc(-c2c3nc(c(-c4cc[n+](C)cc4)c4ccc([nH]4)c(-c4cc[n+](C)cc4)c4ccc([nH]4)c(-c4cc[n+](C)cc4)c4nc2C=C4)C=C3)cc1 |  | 24.1 | < 5 |  | 46.7 | < 5 |  |  |  |  |  |  | inhibition [16]: Active; inhibition [17]: Active; inhibition [18]: Active; inhibition [19]: Dose-dependent effect; inhibition [20]: 40%; inhibition [21]: 92%; inhibition [22]: 100%; inhibition [23]: 60%; inhibition [24]: 80% |

Further lines, with some results ahead:

| Activity [1] | ΔTm [2] [°C] | ΔTm [3] [°C] | ΔTm [4] [°C] | ΔTm [5] [°C] | ΔTm [6] [°C] | GI50 [9] [µM] | Compound | GI50 [7] [µM] | GI50 [8] [µM] | viability at 20 µM [10] [%] | viability at 20 µM [11] [%] | viability at 20 µM [12] [%] | other results |
| --- | --- | --- | --- | --- | --- | --- | --- | --- | --- | --- | --- | --- | --- |
|  | 9.7 | 5.1 | 5.3 | 8.2 | < 5 |  | N#Cc1ccc(N/N=N/c2ccc(C(=N)N)cc2)cc1 |  |  | ≥ 75 | ≥ 75 | ≥ 75 |  |
|  | 6.2 | < 5 | 6.22 | 2.2 | < 5 |  | N#Cc1cccc(N/N=N/c2ccc(C(=N)N)cc2)c1 |  |  | ≥ 75 | ≥ 75 | ≥ 75 |  |
|  | 8.8 | < 5 | 5.48 | 15 | < 5 |  | N=C(N)c1ccc(/N=N/Nc2cccc(-c3ccccc3)c2)cc1 |  |  | ≥ 75 | ≥ 75 | ≥ 75 |  |
| inactive | 6.1 | < 5 | 6.58 | 4.3 | < 5 |  | N=C(N)c1ccc(/N=N/Nc2ccncc2)cc1 |  |  | ≥ 75 | ≥ 75 | ≥ 75 |  |
|  | 8.2 | < 5 | 5.48 | 7.1 | < 5 | 20.5 | C#Cc1cccc(N/N=N/c2ccc(C(=N)N)cc2)c1 | 16.8 | 18 |  |  |  | Activity [15]: Active |
|  | 7.1 | < 5 | 6.4 | 6.4 | < 5 |  | N=C(N)c1ccc(/N=N/Nc2ccccc2)cc1 |  |  | ≥ 75 | ≥ 75 | ≥ 75 |  |
|  | 7 | < 5 | 7.68 | 4.2 | < 5 | 23.2 | C#Cc1ccccc1N/N=N/c1ccc(C(=N)N)cc1 | > 25 | > 50 |  |  |  | Activity [15]: Active |
|  | 6.6 | < 5 | 5.3 | 4.2 | < 5 | 30.2 | C#Cc1ccc(N/N=N/c2ccc(C(=N)N)cc2)cc1 | 11.8 | 22.5 |  |  |  |  |
